Assay outcomes: PubChem BioAssay, several laboratories
DAT uptake mod: changed hDAT dopamine uptake under cocaine IC80, either direction, primary screen, cocaine antagonist project, cell-based, LLC-PK1 hDAT, [14C]-dopamine uptake, MLSMR; Sodium-dependent dopamine transporter (Homo sapiens), Q01959; LLC-PK1 hDAT cells, [14C]-dopamine uptake with cocaine IC80; actives deviate in either direction; B-score at 10 µM; 110,000 tested, 1.3% active;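 active = Z score or B-score, a plate-position-corrected score, falls beyond the plate's 99.7% confidence bounds, in either direction; inactive = both scores lie inside the 99.7% bounds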
Target sequence (Q01959 whole entry, looked up): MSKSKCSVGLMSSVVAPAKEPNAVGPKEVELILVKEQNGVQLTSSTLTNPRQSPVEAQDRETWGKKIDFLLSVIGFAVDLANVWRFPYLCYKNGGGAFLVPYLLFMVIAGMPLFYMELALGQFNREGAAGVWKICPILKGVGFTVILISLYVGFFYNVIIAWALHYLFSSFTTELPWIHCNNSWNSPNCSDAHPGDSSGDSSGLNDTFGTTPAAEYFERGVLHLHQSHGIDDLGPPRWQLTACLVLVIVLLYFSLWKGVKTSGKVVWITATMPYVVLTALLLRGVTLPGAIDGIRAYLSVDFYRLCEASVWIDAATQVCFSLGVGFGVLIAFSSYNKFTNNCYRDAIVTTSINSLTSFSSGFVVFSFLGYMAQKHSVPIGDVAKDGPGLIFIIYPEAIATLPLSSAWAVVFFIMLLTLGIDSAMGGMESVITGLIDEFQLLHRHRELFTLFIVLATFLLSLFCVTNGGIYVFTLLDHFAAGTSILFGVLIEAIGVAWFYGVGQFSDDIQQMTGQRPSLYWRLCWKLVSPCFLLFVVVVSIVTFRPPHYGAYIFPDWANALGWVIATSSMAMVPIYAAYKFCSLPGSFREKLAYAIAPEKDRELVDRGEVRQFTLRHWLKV
AP ELISA ortho: alternative complement pathway inhibitors, primary screen, biochemical, ELISA, human serum, orthogonally pooled compounds; LPS-coated ELISA, C3 deposition; tested in compound mixtures; 62,000 tested, 0.08% active; inhibition, % at 5 µM; AID 1235, 2008;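 active = inhibition above 30% in each of the two pooled mixtures holding the compound, so the lower value exceeds 30%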
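Assay system: Human serum alternative complement pathway, C3 deposition on LPS-coated wells | Incubation: 1 h serum-compound exposure at 37 °C | Doses: 5 µM per compound in ten-compound mixtures | Read-out: Percent inhibition | Technique: ELISA with HRP anti-human C3 antibody, TMB substrate, absorbance 450 nm | Replication: Two pool placements per compound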
Ec RNAP inh: E. coli RNAP inhibitors, biochemical; DNA-directed RNA polymerase subunit beta (Escherichia coli (strain K12)), P0A8V2; 62,000 tested, 0.2% active; AID 559, 2006; E. coli RNA polymerase, fluorescence transcription assay; inhibition, %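 (tested at 10 µM)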; in the data active = inhibition above about 20%
HEK293 NFkB inh: inhibitors of PMA/ionomycin-induced NF-kB reporter, primary screen, antigen receptor NF-kB inhibitor project, cell-based, HEK-293 luciferase reporter, luminescence; HEK-293 NF-kB luciferase reporter; inhibition, % at 3 µM; 62,000 tested, 0.21% active;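 active = inhibition above the mean of all tested compounds plus 3 SD, cut at about 40% in these data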
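Signal: luciferase luminescence; Material: HEK-293 cells with stable firefly luciferase reporter driven by four HIV NF-kB elements; Probe or stimulus: PMA with ionomycin; Replication: tested once; Times: 1 h compound pretreatment, then 16 h stimulation at 37 °C, 5% CO2; Benchmarks: DMSO and 10 µM reference inhibitor; Evaluation: per-plate % inhibition versus controls.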
D1 allo mod: D1 CRE-luciferase signal change, two-sided – cell-based, HEK293 D1, dopamine EC30, D1 allosteric modulator project, primary screen; dopamine EC30 potentiation; actives deviate in either direction; B-score at 10 µM; 58,000 tested, 5.9% active; D(1A) dopamine receptor (Homo sapiens), P21728;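 active = luminescence count or its row- and column-corrected plate score outside the 99.7% band of the plate's sample wells, on either side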
Hits are given with their value; – = inactive; · = no result shown. Shown is part of a subset that was picked to be rich in hits.

SMILES	DAT uptake mod	AP ELISA ortho	Ec RNAP inh	HEK293 NFkB inh	D1 allo mod
CN(C)NC(=O)c1ccsc1NC(=O)c1ccc(S(=O)(=O)N(C)C)cc1	–	·	·	·	·
COc1cccc(CN(CC2CCCO2)S(=O)(=O)c2ccc(S(=O)(=O)N(C)C)cc2)c1 (stereo unspecified)	–	·	·	·	·
O=S(=O)(c1ccccc1C(F)(F)F)N1CCC(n2cnc3ccccc32)CC1	2.67	·	·	·	·
COC(=O)CSc1cc(SCC(=O)OC)c(C#N)c(SCC(=O)OC)c1	–	–	–	–	-4.59
O=C(/C=C\Nc1ccccn1)c1ccc(Cl)cc1	–	–	–	–	-6
Cc1nc2c(-c3ccc(F)cc3)c(C)nn2c(C)c1CCC(=O)NC(C)CCc1ccco1 (stereo unspecified)	–	–	–	–	-3.33
COC1=C(N)C(=O)c2nc(-c3nc(C(=O)O)c(C)c(-c4ccc(OC)c(OC)c4O)c3N)ccc2C1=O	-4.1	·	·	·	·
CCOc1ccc(NC(=O)c2ccccc2O)cc1	–	–	–	–	-4.71
COc1cc2[nH]c3c(N4CCN(c5ccccn5)CC4)ncnc3c2cc1OC	–	–	–	–	-4.8
Cc1ccc(-c2nc(C#N)c(NCc3ccco3)o2)cc1	-2.84	–	–	–	–
COC(=O)[C@@H]1C[C@@]2(Br)c3ccccc3N(S(=O)(=O)c3ccccc3)[C@H]2N1C(=O)OC	–	·	·	·	·
Cc1cc(OCCN2CCCCC2)nc2ccccc12	–	–	–	·	·
CC(=O)N1[C@H](C)C=C[C@]1(Cc1ccccc1)C(=O)NCCN1CCOCC1	–	·	·	·	·
NC(=O)c1ccccc1Nc1nc(NCCO)nc(N2CCCC2)n1	–	·	·	·	·
CC(C)N=C(NC#N)SCC(=O)NC(C)(C)C	–	–	–	–	–
Cc1nc2cc(-c3ccc(Cl)cc3)nn2c(C)c1CCC(=O)NCc1ccco1	–	·	·	·	·
COc1cccc(-c2cc(C(=O)Nc3cnn(Cc4ccc(F)cc4)c3)no2)c1	–	–	–	–	-3
N#CC1=C(N)Oc2n[nH]c(-c3ccccc3)c2C1c1ccncc1 (stereo unspecified)	–	–	–	–	–
C=CCn1c(=O)c2ccccc2n2c(SCc3cc(=O)n4ccsc4n3)nnc12	2.78	–	–	–	–
CCC(CC)C(=O)Nc1c(C)n(C)n(-c2ccccc2)c1=O	–	·	·	·	·
O=C(NCCCN1CCC(Cc2ccccc2)CC1)C1CC(=O)N(C2CCCCCC2)C1 (stereo unspecified)	–	·	·	·	·
CC1(C)C=Cc2cc(-c3coc4cc(O)cc(O)c4c3=O)cc(O)c2O1	–	·	·	·	·
COc1ccc(NC(=O)COn2nnc3ccc(Cl)cc32)cc1OC	–	–	–	–	-2.6
Cn1c(C(=O)Nc2ccc3c(c2)OCCO3)cc2c(=O)n(C)c3ccccc3c21	–	–	–	–	-4.53
CCN(CC)CCCNC(=O)c1cc2c(=O)n(C)c3ccccc3c2n1C	–	–	–	–	–
SMILES	DAT uptake mod	AP ELISA ortho	Ec RNAP inh	HEK293 NFkB inh	D1 allo mod
COc1ccccc1OCC(=O)Nc1ccc(S(=O)(=O)NC(C)=O)cc1	–	–	–	–	–
COc1ccc(-n2c(C)cc(C(=O)Cn3c(NCCO)nc4ccccc43)c2C)cc1	2.1	–	–	–	–
CCN1CCN(Cc2nc3c(c(=O)n(C)c(=O)n3C)n2CCc2ccccc2)CC1	-3	–	–	–	–
CCC(C)NS(=O)(=O)c1ccc(OCC(=O)N2CCCCC2)cc1 (stereo unspecified)	–	·	·	·	·
Cn1c(=O)c2c(nc(Br)n2Cc2ccc3ccccc3c2)n(C)c1=O	–	·	–	·	·
C=CCn1c(SCc2cc(=O)n3ccsc3n2)nc2sc(C)c(C)c2c1=O	–	–	–	–	4.02
CCN1CCN(C(=O)c2cnn3c(C(F)F)cc(-c4ccc(C)cc4)nc23)CC1	–	–	–	–	·
CCOC(=O)/C(C#N)=C1/C=CN(C)C(C)=N1	–	33.2	·	–	–
CCOc1ccc(C2/C(=C(/O)c3ccc(OC)cc3)C(=O)C(=O)N2c2cc(C)on2)cc1OC (stereo unspecified)	3.6	–	–	·	–
COc1ccc(NC(=O)c2ccco2)cc1NC(=O)c1cccs1	1.81	–	–	–	–
CCCC(=O)NC(C)c1nc(-c2ccc(C)cc2)no1 (stereo unspecified)	–	·	·	·	·
O=C(CN(C(=O)CSc1nc2ccccc2o1)c1cccc(F)c1)NC1CCCCC1	–	·	·	·	·
O=C(Nc1ccc2c(c1)nc1n2CCSC1)c1ccccc1	–	–	–	–	-3.7
Cc1nc(-c2ccccn2)sc1C(=O)Nc1ccc(Cl)c(Cl)c1	–	·	·	·	·
NC(=O)c1ccsc1NC(=O)CSc1ccccc1F	–	–	–	–	-3.45
Nc1c(Cl)cc(-c2csc(N3CCCC3c3nc4cc(Cl)c(N5CCCCC5)cc4n3CCCO)n2)cc1Cl (stereo unspecified)	–	·	·	·	·
Cc1ccc(C2/C(=C(\O)c3cnn(-c4ccccc4)c3C)C(=O)C(=O)N2CCN(C)C)o1 (stereo unspecified)	-2.35	·	–	·	–
COc1ccccc1C(=O)Nc1ncc2c(n1)CC(c1ccco1)CC2=O (stereo unspecified)	-3.8	–	–	–	–
CC1(C)Cc2c(C#N)c(SCC(=O)c3ccccc3)nc(N3CCOCC3)c2CO1	–	–	–	–	-3.3
O=C(C1COc2ccccc2O1)N1CCc2ccccc21 (stereo unspecified)	–	–	–	–	–
Cc1ccc(C(=O)COc2ccccc2C(=O)Nc2ccccc2)cc1	–	·	·	·	·
OC(CN1CCN(c2ccccc2)CC1)c1ccc2c(c1)CCN2 (stereo unspecified)	–	–	–	–	-3.01
COc1cccc(C2=NOC(C(=O)Nc3ccccc3SC)C2)c1 (stereo unspecified)	–	·	·	·	·
CCOC(=O)c1[nH]c(C)c(C(=O)NCCCN2CCOCC2)c1C	-5	–	–	–	–
CCC1=Nc2cc(C(=O)NCCCOC(C)C)ccc2Sc2ccccc21	-7.17	·	·	·	·
COCP(=O)(c1ccccc1)c1ccccc1	1.51	·	·	·	·
